Seven molecules from ChEMBL document CHEMBL1143797, “Synthesis, characterization and in vitro biological studies of novel cyano derivatives of N-alkyl and N-aryl piperazine” (2007) can be followed below.

Converted amounts (≈) assume the structure as drawn. The source made the active and inactive calls. The calls are words filed in the database; no cut-off is given here.

Assay [1] deals with Aspergillus flavus. Description: Antifungal activity against Aspergillus flavus ITCC 5192 by percentage spore germination inhibition method. It counts as functional. Put shortly: (§1)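 Compound serially double-diluted in culture medium in 96-well plates, triplicate wells per concentration. Each well inoculated with spore suspension of about 100 ± 5 spores and incubated at 37 °C for 16 h. Germinated and non-germinated spores counted by inverted microscope. MIC90 is the lowest concentration giving >90% inhibition of spore germination.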

For assay [2], the system named is Aspergillus fumigatus. Nature of the assay: Antifungal activity against Aspergillus fumigatus ITCC 4517 by micro-broth dilution method. The class given is functional. For orientation: In broth dilution the organism is exposed to a series of concentrations in liquid medium.
For assay [3], the system named is Aspergillus niger. Nature of the assay: Antifungal activity against Aspergillus niger ITCC 5405 by percentage spore germination inhibition method. It counts as functional. Put shortly: as §1
The subject of assay [4] is Staphylococcus epidermidis. Nature of the assay: Antibacterial activity against Staphylococcus epidermidis MTCCB 1824 after 18-20 hrs by broth dilution method. It counts as functional. Put shortly:
(§2)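 MIC was found by microbroth dilution in Mueller-Hinton broth with serial two-fold compound dilutions. The inoculum came from a 4–6 h broth culture adjusted to 0.5 McFarland, then diluted in broth to a final 3 × 10⁶ cfu/ml.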

Another assay concerns HeLa. Description: Cytotoxicity against Hela cells at 30 ug after 48 hrs by MTT assay relative to gentamicin. The class given is functional, Homo sapiens. Summed up: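 HeLa cells were grown in DMEM with 10% heat-inactivated FBS and penicillin-streptomycin at 37 °C, 5% CO₂, seeded at 8 × 10³ cells/well and allowed 16 h to adhere. They were exposed to compound in serum-free DMEM for 4 h, then kept 48 h in growth medium. MTT was added for 2 h, formazan was dissolved in isopropanol/0.06 M HCl/0.5% SDS, and A540 was read. Viability is % of untreated cells, with gentamicin as comparator.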
(Tetrazolium dyes change colour on reduction, which living cells bring about.)

In assay [5] the test system is Escherichia coli. Nature of the assay: Antibacterial activity against Escherichia coli MTCCB 1652 at 30 ug/disc after 48 hrs by disc diffusion method. The class given is functional. To be noted: for zone of inhibition at 30 µg/disc: read-out: IZ. Put shortly:
(§3)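 Compound-impregnated discs were placed on agar plates pre-inoculated with the bacterial strain and incubated at 37 °C. Zones of inhibition around the discs were read at 48 h. Gentamicin served as the standard control, alongside a solvent-only (DMSO) disc.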
For orientation: A growth-free zone around the sample is the usual read-out of agar diffusion tests.

The test system of assay [6] is Escherichia coli. Description: Antibacterial activity against Escherichia coli MTCCB 1652 after 18-20 hrs by broth dilution method. It counts as functional. Summed up:
as §2

The subject of assay [7] is Staphylococcus aureus. Description: Antibacterial activity against Staphylococcus aureus MTCCB 737 after 18-20 hrs by broth dilution method. It counts as functional. Put shortly: as §2
For assay [8], the system named is Aspergillus flavus. Description: Antifungal activity against Aspergillus flavus ITCC 5192 by micro-broth dilution method. It counts as functional.
The test system of assay [9] is Aspergillus fumigatus. Description: Antifungal activity against Aspergillus fumigatus ITCC 4517 by percentage spore germination inhibition method. The class given is functional. Summed up: as §1
For assay [10], the system named is Pseudomonas aeruginosa. Description: Antibacterial activity against Pseudomonas aeruginosa MTCCB 741 at 30 ug/disc after 48 hrs by disc diffusion method. It counts as functional. To be noted: for zone of inhibition at 30 µg/disc: read-out: IZ. Summed up:
as §3

Assay [11] deals with Staphylococcus aureus. Nature of the assay: Antibacterial activity against Staphylococcus aureus MTCCB 737 at 30 ug/disc after 48 hrs by disc diffusion method. The class given is functional. As to conditions: for zone of inhibition at 30 µg/disc: read-out: IZ. Summed up: as §3
Assay [12] has as its system Aspergillus niger. Description: Antifungal activity against Aspergillus niger ITCC 5405 by micro-broth dilution method. The class given is functional.
Assay [13] relates to Pseudomonas aeruginosa. Description: Antibacterial activity against Pseudomonas aeruginosa MTCCB 741 after 18-20 hrs by broth dilution method. It counts as functional. Put shortly:
as §2

In assay [14] the test system is Staphylococcus epidermidis. Description: Antibacterial activity against Staphylococcus epidermidis MTCCB 1824 at 30 ug/disc after 48 hrs by disc diffusion method. It counts as functional. As to conditions: for zone of inhibition at 30 µg/disc: read-out: IZ. Put shortly:
as §3

In assay [15] the test system is Aspergillus niger. Description: Antifungal activity against Aspergillus niger ITCC 5405 by disc diffusion method. The class given is functional. Summed up: (§4)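 Agar plates inoculated with Aspergillus spores; sterile 5.0 mm filter-paper discs loaded with test compound over a range of 750–1.46 (unit as printed unclear) and placed on the surface. Incubated at 37 °C; zones read at 24, 48 and 96 h. MIC was taken as the lowest concentration giving an inhibition zone of at least 6.0 mm diameter.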

In assay [16] the test system is Aspergillus flavus. Nature of the assay: Antifungal activity against Aspergillus flavus ITCC 5192 by disc diffusion method. The class given is functional. Put shortly: as §4

Turning to `N#CCCN1CCN(c2ccccc2)CC1`, the MIC against Aspergillus flavus [1] was found to be 250 µg/mL (≈ 1160 µM); with Aspergillus fumigatus [2] it was 250 µg/mL (≈ 1160 µM); with Aspergillus niger [3], 250 µg/mL (≈ 1160 µM); in assay [4], 156 µg/mL (≈ 726 µM); in the assay with Escherichia coli [6] it was 156 µg/mL (≈ 726 µM); with Staphylococcus aureus [7] it was 156 µg/mL (≈ 726 µM). The MIC in the assay with Aspergillus flavus [8] was 500 µg/mL (≈ 2320 µM); against Aspergillus fumigatus [9] it was 250 µg/mL (≈ 1160 µM); in the assay with Aspergillus niger [12], 500 µg/mL (≈ 2320 µM); with Pseudomonas aeruginosa [13] it was 625 µg/mL (≈ 2900 µM). Besides, the Activity in the assay with HeLa was 60%. Further, the zone of inhibition at 30 µg/disc in the assay on Escherichia coli [5] was determined as 12 mm; with Pseudomonas aeruginosa [10] it was 9 mm; in the assay on Staphylococcus aureus [11] it was 13 mm; in [14], 12 mm.

`COc1ccccc1N1CCN(CCC#N)CC1`: the MIC with Aspergillus flavus [1] was 500 µg/mL (≈ 2040 µM); in the assay with Aspergillus fumigatus [2], 500 µg/mL (≈ 2040 µM); in assay [4], 625 µg/mL (≈ 2550 µM); against Escherichia coli [6], 156 µg/mL (≈ 637 µM); against Staphylococcus aureus [7] it was 156 µg/mL (≈ 637 µM); in the assay on Aspergillus flavus [8] it was 1000 µg/mL (≈ 4080 µM). The MIC was found to be 500 µg/mL (≈ 2040 µM) in the assay with Aspergillus fumigatus [9] and 625 µg/mL (≈ 2550 µM) with Pseudomonas aeruginosa [13]. Further, the result in the assay on Aspergillus niger [3], in the assay with Aspergillus niger [12] and with Aspergillus niger [15] was inactive. The zone of inhibition at 30 µg/disc was found to be 11 mm with Escherichia coli [5], 9 mm with Pseudomonas aeruginosa [10], 12 mm with Staphylococcus aureus [11] and 9 mm in assay [14].

`N#CCCN1CCNCC1`: the outcome (in assay [4]; with Staphylococcus aureus [7]; in the assay on Pseudomonas aeruginosa [10]; in the assay with Staphylococcus aureus [11]; in the assay on Pseudomonas aeruginosa [13]; in assay [14]) was inactive.

As for `N#CCN1CCN(c2ccccc2)CC1`, the MIC against Aspergillus flavus [1] amounted to 500 µg/mL (≈ 2480 µM); against Aspergillus fumigatus [2] it was 500 µg/mL (≈ 2480 µM); against Aspergillus niger [3], 250 µg/mL (≈ 1240 µM); in assay [4], 156 µg/mL (≈ 777 µM); against Escherichia coli [6] it was 310 µg/mL (≈ 1540 µM); in the assay with Staphylococcus aureus [7], 310 µg/mL (≈ 1540 µM). Also, the MIC came out at 500 µg/mL (≈ 2480 µM) against Aspergillus flavus [8], 250 µg/mL (≈ 1240 µM) with Aspergillus fumigatus [9], 500 µg/mL (≈ 2480 µM) against Aspergillus niger [12] and 156 µg/mL (≈ 777 µM) in the assay on Pseudomonas aeruginosa [13]. Further, the Activity in the assay with HeLa is reported as over 95%. Besides, the zone of inhibition at 30 µg/disc is 9 mm with Escherichia coli [5], 13 mm with Pseudomonas aeruginosa [10], 10 mm with Staphylococcus aureus [11] and 12 mm in [14].

For `N#CCCN1CCN(Cc2ccccc2)CC1`, the outcome (in assay [4]; with Staphylococcus aureus [7]; in the assay on Pseudomonas aeruginosa [10]; with Staphylococcus aureus [11]; with Pseudomonas aeruginosa [13]; in assay [14]) was inactive.

For GENTAMICIN, the MIC in assay [4] stood at 19.5 µg/mL; in the assay on Escherichia coli [6], 19.5 µg/mL; in the assay on Staphylococcus aureus [7], 9.8 µg/mL; with Pseudomonas aeruginosa [13], 19.5 µg/mL. Moreover, the inhibition zone (IZ) in the assay with Escherichia coli [5] amounted to 18 mm; in the assay on Pseudomonas aeruginosa [10], 19 mm; in the assay on Staphylococcus aureus [11], 20 mm; in [14], 18 mm.

Take `CN1CCN(CC#N)CC1`: the MIC against Aspergillus flavus [1] came to 250 µg/mL (≈ 1800 µM); in the assay with Aspergillus fumigatus [2] it was 500 µg/mL (≈ 3590 µM); with Aspergillus niger [3] it was 250 µg/mL (≈ 1800 µM); in [4] it was 625 µg/mL (≈ 4490 µM); against Aspergillus flavus [16] it was 93.8 µg/disc; against Escherichia coli [6], 310 µg/mL (≈ 2230 µM). For the same molecule, the MIC is 310 µg/mL (≈ 2230 µM) against Staphylococcus aureus [7]; 500 µg/mL (≈ 3590 µM) with Aspergillus flavus [8]; 500 µg/mL (≈ 3590 µM) with Aspergillus fumigatus [9]; 500 µg/mL (≈ 3590 µM) with Aspergillus niger [12]; 625 µg/mL (≈ 4490 µM) against Pseudomonas aeruginosa [13]; 93.7 µg/disc in the assay on Aspergillus niger [15]. Further, the zone of inhibition at 30 µg/disc came to 12 mm with Escherichia coli [5], 9 mm with Pseudomonas aeruginosa [10], 12 mm in the assay with Staphylococcus aureus [11] and 8 mm in assay [14].
